Measured values from ChEMBL document CHEMBL1121887, “A new nontricyclic antidepressant agent. Synthesis and activity of N-[trans-2-(dimethylamino)cyclopentyl]-N-(3,4-dichlorophenyl)propanamide and related compounds” (1981).

Tests used:
Type in all cases: functional
[1] = species on record: Mus musculus; assay: Antidepressant activity using apomorphine potentiation test in mice
Procedure, shortened: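 Male CF-1 mice in groups of four got test compound i.p. (50 and 25 mg/kg) in 0.25% aqueous methylcellulose. 1 h later they got apomorphine 10 mg/kg s.c. and were watched 30 min for stereotyped gnawing and licking, each positive. If ≥3 were positive, the test was repeated at 0.3 log lower doses until ≤1 responded. ED50 and 95% CI by Spearman–Karber.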

[2] = species on record: Mus musculus; assay: Antidepressant activity using oxotremorine antagonism test in mice
[3] = species on record: Mus musculus; assay: Antidepressant activity using yohimbine potentiation test in mice

SMILES | ED50 ([1]; Mus musculus, read-out: ED50) | ED50 ([2]; Mus musculus, read-out: ED50) | ED50 ([3]; Mus musculus, read-out: ED50) | ED50 [1] | ED50 [2] | ED50 [3]
C=CC(=O)N(c1ccc(Cl)c(Cl)c1)C1CCCC1N(C)C (stereo not drawn) | 5 mg/kg | 5 mg/kg | 2 mg/kg | – | – | –
CN(C)C1CCCC1N(C(=O)C1CCC1)c1ccc(Cl)c(Cl)c1 (stereo not drawn) | > 50 mg/kg | 0.6 mg/kg | 0.8 mg/kg | – | – | –
CCC(=O)N(c1ccc(Cl)c(Cl)c1)C1CCCCCC1N(C)C (stereo not drawn) | 20 mg/kg | 6 mg/kg | 2 mg/kg | – | – | –
CC(C)C(=O)N(c1ccc(Cl)c(Cl)c1)C1CCCC1N(C)C (stereo not drawn) | 5 mg/kg | 4 mg/kg | 2 mg/kg | – | – | –
CCC(=O)N(c1ccc(Cl)c(Cl)c1)C1CCCCCCC1N(C)C (stereo not drawn) | 6 mg/kg | 10 mg/kg | 20 mg/kg | – | – | –
CCC(=O)N(c1ccc(C#N)cc1)C1CCCC1N(C)C (stereo not drawn) | > 50 mg/kg | 40 mg/kg | 10 mg/kg | – | – | –
CCC(=O)N(c1ccc([N+](=O)[O-])cc1)C1CCCC1N(C)C (stereo not drawn) | 20 mg/kg | 6 mg/kg | 20 mg/kg | – | – | –
CN(C)C1CCCC1N(C(=O)C1CCCCC1)c1ccc(Cl)c(Cl)c1 (stereo not drawn) | > 50 mg/kg | 2 mg/kg | 1 mg/kg | – | – | –
CCC(=O)N(c1ccc(Cl)c(Cl)c1)C1CCCCC1N(C)C (stereo not drawn) | 20 mg/kg | 20 mg/kg | 30 mg/kg | – | – | –
CCNC1CCCC1N(C(=O)CC)c1ccc(Cl)c(Cl)c1 (stereo not drawn) | – | 2 mg/kg | 0.2 mg/kg | – | – | –
CCC(=O)N(c1ccc(F)cc1)C1CCCC1N(C)C (stereo not drawn) | > 50 mg/kg | 0.08 mg/kg | 5 mg/kg | – | – | –
CCC(=O)N(c1ccc(C(C)=O)cc1)C1CCCC1N(C)C (stereo not drawn) | > 50 mg/kg | 40 mg/kg | > 50 mg/kg | – | – | –
CCC(=O)N(c1cccc(OC)c1)C1CCCC1N(C)C (stereo not drawn) | 4 mg/kg | 4 mg/kg | 0.8 mg/kg | – | – | –
CCC(=O)N(c1cccc(C(F)(F)F)c1)C1CCCC1N(C)C (stereo not drawn) | 0.9 mg/kg | 0.2 mg/kg | 0.3 mg/kg | – | – | –
CN(C)C1CCCC1N(C(=O)C1CC1)c1ccc(Cl)c(Cl)c1 (stereo not drawn) | 0.4 mg/kg | 0.3 mg/kg | 0.2 mg/kg | – | – | –
CCC(=O)N(c1cccc(Cl)c1)C1CCCC1N(C)C (stereo not drawn) | 20 mg/kg | 0.2 mg/kg | 0.4 mg/kg | – | – | –
CCC(=O)N(c1ccc(Cl)c(Cl)c1)C1CCCC1N(C)CCc1ccccc1 (stereo not drawn) | 5 mg/kg | 0.4 mg/kg | 0.1 mg/kg | – | – | –
CN(C)C1CCCC1N(C(=O)c1ccco1)c1ccc(Cl)c(Cl)c1 (stereo not drawn) | > 50 mg/kg | > 50 mg/kg | 9 mg/kg | – | – | –
CCC(=O)N(c1ccc(C(F)(F)F)cc1)C1CCCC1N(C)C (stereo not drawn) | 10 mg/kg | 25 mg/kg | 10 mg/kg | – | – | –
CCC(=O)N(c1ccc(Br)c(Br)c1)C1CCCC1N(C)C (stereo not drawn) | 0.5 mg/kg | 0.2 mg/kg | 0.1 mg/kg | – | – | –
CCCN(CCC)C1CCCC1N(C(=O)CC)c1ccc(Cl)c(Cl)c1 (stereo not drawn) | > 50 mg/kg | 0.1 mg/kg | 2 mg/kg | – | – | –
C=CCNC1CCCC1N(C(=O)CC)c1ccc(Cl)c(Cl)c1 (stereo not drawn) | – | 3 mg/kg | 0.2 mg/kg | – | – | –
CC(=O)N(c1ccc(Cl)c(Cl)c1)C1CCCC1N(C)C (stereo not drawn) | 20 mg/kg | 10 mg/kg | 9 mg/kg | – | – | –

SMILES | ED50 ([1]; Mus musculus, read-out: ED50) | ED50 ([2]; Mus musculus, read-out: ED50) | ED50 ([3]; Mus musculus, read-out: ED50) | ED50 [1] | ED50 [2] | ED50 [3]
CCC(=O)N(c1ccc(C(=O)OC)cc1)C1CCCC1N(C)C (stereo not drawn) | > 50 mg/kg | > 50 mg/kg | > 50 mg/kg | – | – | –
CCCC(=O)N(c1ccccc1)C1CCCC1N(C)C (stereo not drawn) | 40 mg/kg | 10 mg/kg | 6 mg/kg | – | – | –
CC(=O)N(c1ccccc1)C1CCCC1N(C)C (stereo not drawn) | 40 mg/kg | 9 mg/kg | 7 mg/kg | – | – | –
CCC(=O)N(c1ccc(Cl)cc1)C1CCCC1N(C)C (stereo not drawn) | > 50 mg/kg | 0.2 mg/kg | 3 mg/kg | – | – | –
CCC(=O)N(c1ccccc1C)C1CCCC1N(C)C (stereo not drawn) | > 50 mg/kg | 5 mg/kg | 7 mg/kg | – | – | –
CCC(=O)N(c1c(F)c(F)c(F)c(F)c1F)C1CCCC1N(C)C (stereo not drawn) | > 50 mg/kg | > 50 mg/kg | > 50 mg/kg | – | – | –
CCC(=O)N(c1ccccc1Cl)C1CCCC1N(C)C (stereo not drawn) | > 50 mg/kg | 2 mg/kg | 6 mg/kg | – | – | –
CCC(=O)N(c1ccc(Cl)c(Cl)c1)C1CCCC1N(C)CCN(C)C (stereo not drawn) | 20 mg/kg | 5 mg/kg | 0.8 mg/kg | – | – | –
CCC(=O)N(c1ccc(Cl)c(Cl)c1)C1CCCC1N(C)CCCN(C)C (stereo not drawn) | 30 mg/kg | 10 mg/kg | 4 mg/kg | – | – | –
CCC(=O)N(c1cc(Cl)c(Cl)c(Cl)c1)C1CCCC1N(C)C (stereo not drawn) | 40 mg/kg | 40 mg/kg | 4 mg/kg | – | – | –
CCC(=O)N(c1cc(Cl)cc(Cl)c1)C1CCCC1N(C)C (stereo not drawn) | 30 mg/kg | 5 mg/kg | 0.9 mg/kg | – | – | –
CCC(=O)N(c1ccc(C)c(Cl)c1)C1CCCC1N(C)C (stereo not drawn) | 2 mg/kg | 0.6 mg/kg | 1 mg/kg | – | – | –
CCC(=O)N(c1ccc(OC)cc1)C1CCCCC1N(C)C (stereo not drawn) | > 50 mg/kg | > 50 mg/kg | > 50 mg/kg | – | – | –
CN(C)C1CCCC1N(C=O)c1ccccc1 (stereo not drawn) | – | > 50 mg/kg | 40 mg/kg | – | – | –
CCC(=O)N(c1cccc(Br)c1)C1CCCC1N(C)C (stereo not drawn) | 2 mg/kg | 0.1 mg/kg | 0.1 mg/kg | – | – | –
CCC(=O)N(c1ccc(Cl)c(C)c1)C1CCCC1N(C)C (stereo not drawn) | 10 mg/kg | 2 mg/kg | 2 mg/kg | – | – | –
CCC(=O)N(c1ccc(Cl)cc1)C1CCCCC1N(C)C (stereo not drawn) | 14 mg/kg | 17 mg/kg | 35 mg/kg | – | – | –
CCC(=O)N(c1ccc(Br)cc1)C1CCCC1N(C)C (stereo not drawn) | > 50 mg/kg | 3 mg/kg | 2 mg/kg | – | – | –
CN(C)C1CCCC1N(C=O)c1ccc(Cl)c(Cl)c1 (stereo not drawn) | > 50 mg/kg | 40 mg/kg | 9 mg/kg | – | – | –
CCC(=O)N(c1ccc(OC)c(OC)c1)C1CCCC1N(C)C (stereo not drawn) | 10 mg/kg | 10 mg/kg | 9 mg/kg | – | – | –
CCC(=O)N(c1ccccc1)C1CCCCC1N(C)C (stereo not drawn) | > 50 mg/kg | > 50 mg/kg | > 50 mg/kg | – | – | –
CCC(=O)N(c1ccc(Cl)c(Cl)c1)C1CCCC1N(CC)CC (stereo not drawn) | 0.3 mg/kg | 0.03 mg/kg | 0.1 mg/kg | – | – | –
CCC(=O)N(c1ccc(Cl)c(Cl)c1)C1CCCC1O (stereo not drawn) | 20 mg/kg | 9 mg/kg | 0.4 mg/kg | – | – | –

SMILES | ED50 ([1]; Mus musculus, read-out: ED50) | ED50 ([2]; Mus musculus, read-out: ED50) | ED50 ([3]; Mus musculus, read-out: ED50) | ED50 [1] | ED50 [2] | ED50 [3]
CCC(=O)N(c1ccc(C)cc1)C1CCCCC1N(C)C (stereo not drawn) | > 50 mg/kg | > 50 mg/kg | > 50 mg/kg | – | – | –
CN(C)C1CCCC1N(C(=O)c1cccs1)c1ccc(Cl)c(Cl)c1 (stereo not drawn) | > 50 mg/kg | 10 mg/kg | 20 mg/kg | – | – | –
CCC(=O)N(c1ccc(Cl)c(Cl)c1)C1CCCC1N (stereo not drawn) | – | 0.8 mg/kg | 0.02 mg/kg | – | – | –
CCC(=O)N(c1cccc(F)c1)C1CCCC1N(C)C (stereo not drawn) | 5 mg/kg | 0.6 mg/kg | 0.4 mg/kg | – | – | –
CCC(=O)N(c1ccc(Cl)c(Cl)c1)C1CCCC1N(C)Cc1ccccc1 (stereo not drawn) | > 50 mg/kg | 40 mg/kg | 0.2 mg/kg | – | – | –
CCC(=O)N(c1ccc(Cl)c(Cl)c1)C1CCCC1NC (stereo not drawn) | – | 0.3 mg/kg | 0.4 mg/kg | – | – | –
CCC(=O)N(c1ccc(F)c(Cl)c1)C1CCCC1N(C)C (stereo not drawn) | 0.7 mg/kg | 2 mg/kg | 0.2 mg/kg | – | – | –
CCC(=O)N(c1ccc(Cl)c(Cl)c1)C1CCCC1N1CCCC1 (stereo not drawn) | 3 mg/kg | 2 mg/kg | 0.6 mg/kg | – | – | –
C=CCN(C)C1CCCC1N(C(=O)CC)c1ccc(Cl)c(Cl)c1 (stereo not drawn) | 6 mg/kg | 0.2 mg/kg | 0.2 mg/kg | – | – | –
CCCC(=O)N(c1ccc(Cl)c(Cl)c1)C1CCCC1N(C)C (stereo not drawn) | 0.9 mg/kg | 7 mg/kg | 2 mg/kg | – | – | –
CCC(=O)N(c1cccc(C)c1)C1CCCCC1N(C)C (stereo not drawn) | > 50 mg/kg | 15 mg/kg | > 50 mg/kg | – | – | –
CCC(=O)N(c1ccccc1)C1CCCC1N(C)C (cis isomer) | – | – | – | >50 mg/kg | >50 mg/kg | 10 mg/kg
CCC(=O)N(c1ccc(Cl)c(Cl)c1)C1CCCC1N(C)C (cis isomer) [ECLANAMINE] | – | – | – | >50 mg/kg | 2 mg/kg | 0.9 mg/kg
CCC(=O)N(c1ccc(Cl)c(Cl)c1)C1CCCC1N(C)C (stereo in doubt; 6) [ECLANAMINE] | – | – | – | 10 mg/kg | 0.2 mg/kg | 0.4 mg/kg
CCC(=O)N(c1ccccc1)C1CCCC1N(C)C (stereo in doubt; 16) | – | – | – | 0.8 mg/kg | 2 mg/kg | 3 mg/kg
CCC(=O)N(c1ccc(OC)cc1)C1CCCC1N(C)C (stereo in doubt; 20) | – | – | – | – | 20 mg/kg | 30 mg/kg
CCC(=O)N(c1cccc(C)c1)C1CCCC1N(C)C (stereo in doubt; 22) | 25 mg/kg | 1 mg/kg | 3 mg/kg | – | – | –
CCC(=O)N(c1ccc(C)cc1)C1CCCC1N(C)C (stereo in doubt; 24) | – | – | – | 10 mg/kg | 10 mg/kg | 30 mg/kg
CCC(=O)N(c1cccc(C)c1)C1CCCC1N(C)C (stereo in doubt; 44) | – | – | – | 25 mg/kg | 1 mg/kg | 3 mg/kg
CCC(=O)N(c1ccc(C)cc1)C1CCCC1N(C)C (stereo in doubt; 45) | 10 mg/kg | 10 mg/kg | 30 mg/kg | – | – | –
CCC(=O)N(c1ccc(OC)cc1)C1CCCC1N(C)C (stereo in doubt; 47) | > 50 mg/kg | 20 mg/kg | 30 mg/kg | – | – | –
CN(C)CCCN1c2ccccc2CCc2ccccc21.Cl [IMIPRAMINE HYDROCHLORIDE] | 1 mg/kg | 1 mg/kg | 4 mg/kg | – | – | –
